# Assay results published in ChEMBL document CHEMBL4732199, “Potent and orally bioavailable CDK8 inhibitors: Design, synthesis, structure-activity relationship analysis and biological evaluation” (Eur J Med Chem, 2021).
# Active and inactive are the calls of the source. The rule behind the calls is not given here.
# Experiments:
# [1] = target: CDK18/Cyclin Y (Homo sapiens) (UniProt Q07002+Q8ND76); experiment: Inhibition of CDK18/Cyclin Y (unknown origin) at 1 uM; type: protein-complex assay
# Summary of the method: (§1)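 Residual activity of each kinase with compound at 1 µM, measured in a contracted radioisotope-based kinase profiling assay and expressed as % kinase activity remaining.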
# [2] = target: CDK17/Cyclin-Y (Homo sapiens) (UniProt Q00537+Q8ND76); experiment: Inhibition of CDK17/Cyclin Y (unknown origin) at 1 uM; type: protein-complex assay; summary of the method: as §1
# Chain of CDK17/Cyclin-Y (Homo sapiens) (Q00537 whole entry): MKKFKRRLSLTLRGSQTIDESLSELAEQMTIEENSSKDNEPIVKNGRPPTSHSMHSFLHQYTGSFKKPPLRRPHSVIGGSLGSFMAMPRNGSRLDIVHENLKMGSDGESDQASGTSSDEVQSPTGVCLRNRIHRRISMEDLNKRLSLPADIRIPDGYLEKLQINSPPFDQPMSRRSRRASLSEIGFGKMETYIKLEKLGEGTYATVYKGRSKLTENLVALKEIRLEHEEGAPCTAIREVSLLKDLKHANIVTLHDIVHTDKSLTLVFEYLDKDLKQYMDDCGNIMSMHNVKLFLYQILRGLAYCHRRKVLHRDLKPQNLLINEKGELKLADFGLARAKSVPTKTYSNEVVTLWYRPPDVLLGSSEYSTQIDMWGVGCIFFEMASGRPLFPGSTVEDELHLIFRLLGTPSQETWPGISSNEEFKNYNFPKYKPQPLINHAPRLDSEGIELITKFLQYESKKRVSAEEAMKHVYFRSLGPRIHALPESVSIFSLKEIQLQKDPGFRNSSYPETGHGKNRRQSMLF
# Chain of CDK17/Cyclin-Y (Homo sapiens) (Q8ND76 2-341 partner limits assumed): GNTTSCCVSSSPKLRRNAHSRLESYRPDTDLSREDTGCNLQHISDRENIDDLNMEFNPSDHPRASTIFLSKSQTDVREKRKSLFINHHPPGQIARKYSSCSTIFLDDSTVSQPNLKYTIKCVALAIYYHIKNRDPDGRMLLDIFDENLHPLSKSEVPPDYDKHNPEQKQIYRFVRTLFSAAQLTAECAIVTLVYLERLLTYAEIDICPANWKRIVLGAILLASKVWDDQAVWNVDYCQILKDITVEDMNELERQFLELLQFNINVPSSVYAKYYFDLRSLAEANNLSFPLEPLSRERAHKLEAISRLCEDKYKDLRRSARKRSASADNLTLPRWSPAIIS
# [3] = target: Cyclin-Y/Cyclin-dependent kinase 16 (Homo sapiens) (UniProt Q00536+Q8ND76); experiment: Inhibition of CDK16/Cyclin Y (unknown origin) at 1 uM; type: protein-complex assay; summary of the method: as §1
# [4] = target: Cyclin-dependent kinase 14/Cyclin-Y (Homo sapiens) (UniProt O94921+Q8ND76); experiment: Inhibition of CDK14/Cyclin Y (unknown origin) at 1 uM; type: protein-complex assay; summary of the method: as §1
# [5] = target: CDK9/cyclin T1 (Homo sapiens, UniProt P50750); experiment: Inhibition of CDK9/Cyclin T1 (unknown origin); type: protein-complex assay
# Chain of CDK9/cyclin T1 (O60563 whole entry): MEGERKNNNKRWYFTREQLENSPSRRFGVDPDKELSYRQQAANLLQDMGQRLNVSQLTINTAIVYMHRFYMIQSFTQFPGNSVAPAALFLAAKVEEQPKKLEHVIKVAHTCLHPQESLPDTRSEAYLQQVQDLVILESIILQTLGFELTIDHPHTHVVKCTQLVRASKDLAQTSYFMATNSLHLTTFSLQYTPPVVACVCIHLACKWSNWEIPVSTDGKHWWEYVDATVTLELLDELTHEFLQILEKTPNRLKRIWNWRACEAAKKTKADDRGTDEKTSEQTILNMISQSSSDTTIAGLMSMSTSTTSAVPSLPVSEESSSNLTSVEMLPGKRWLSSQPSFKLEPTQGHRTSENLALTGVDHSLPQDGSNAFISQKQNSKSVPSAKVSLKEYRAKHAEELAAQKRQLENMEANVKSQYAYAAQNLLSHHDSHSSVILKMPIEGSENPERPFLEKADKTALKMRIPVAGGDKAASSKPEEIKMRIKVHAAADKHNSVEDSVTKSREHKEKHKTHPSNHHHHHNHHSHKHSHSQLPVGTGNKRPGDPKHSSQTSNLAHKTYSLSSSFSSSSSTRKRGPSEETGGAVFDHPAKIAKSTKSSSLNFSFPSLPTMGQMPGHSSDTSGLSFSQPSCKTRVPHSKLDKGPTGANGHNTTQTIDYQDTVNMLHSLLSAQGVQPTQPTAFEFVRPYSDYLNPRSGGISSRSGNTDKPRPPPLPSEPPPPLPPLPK
# Chain of CDK9/cyclin T1 (P50750 whole entry): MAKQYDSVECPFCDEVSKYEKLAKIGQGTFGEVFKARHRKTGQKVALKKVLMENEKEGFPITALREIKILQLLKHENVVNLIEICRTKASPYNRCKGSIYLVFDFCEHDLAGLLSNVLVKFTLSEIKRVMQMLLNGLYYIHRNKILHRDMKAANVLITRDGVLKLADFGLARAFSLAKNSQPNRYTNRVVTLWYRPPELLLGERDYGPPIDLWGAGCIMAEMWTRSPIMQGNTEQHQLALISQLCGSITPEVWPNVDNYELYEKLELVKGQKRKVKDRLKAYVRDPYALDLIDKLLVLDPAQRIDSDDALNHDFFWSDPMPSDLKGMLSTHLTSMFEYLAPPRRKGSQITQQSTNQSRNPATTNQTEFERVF
# Summary of the method: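 IC50 measured in a contracted radiometric kinase assay with ATP at the experimentally determined Km(ATP) of each kinase. Apparent Ki was derived by Cheng-Prusoff: Ki = IC50/(1+[ATP]/Km(ATP)).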
# [6] = target: Protein kinase C theta type (Homo sapiens, UniProt Q04759); experiment: Inhibition of human full length PKCtheta at 1 uM using histone H1 as substrate incubated for 40 mins in presence of [gamma-33P]-ATP by scintillation counting method relative to control
# Chain of Protein kinase C theta type (Q04759 whole entry, looked up): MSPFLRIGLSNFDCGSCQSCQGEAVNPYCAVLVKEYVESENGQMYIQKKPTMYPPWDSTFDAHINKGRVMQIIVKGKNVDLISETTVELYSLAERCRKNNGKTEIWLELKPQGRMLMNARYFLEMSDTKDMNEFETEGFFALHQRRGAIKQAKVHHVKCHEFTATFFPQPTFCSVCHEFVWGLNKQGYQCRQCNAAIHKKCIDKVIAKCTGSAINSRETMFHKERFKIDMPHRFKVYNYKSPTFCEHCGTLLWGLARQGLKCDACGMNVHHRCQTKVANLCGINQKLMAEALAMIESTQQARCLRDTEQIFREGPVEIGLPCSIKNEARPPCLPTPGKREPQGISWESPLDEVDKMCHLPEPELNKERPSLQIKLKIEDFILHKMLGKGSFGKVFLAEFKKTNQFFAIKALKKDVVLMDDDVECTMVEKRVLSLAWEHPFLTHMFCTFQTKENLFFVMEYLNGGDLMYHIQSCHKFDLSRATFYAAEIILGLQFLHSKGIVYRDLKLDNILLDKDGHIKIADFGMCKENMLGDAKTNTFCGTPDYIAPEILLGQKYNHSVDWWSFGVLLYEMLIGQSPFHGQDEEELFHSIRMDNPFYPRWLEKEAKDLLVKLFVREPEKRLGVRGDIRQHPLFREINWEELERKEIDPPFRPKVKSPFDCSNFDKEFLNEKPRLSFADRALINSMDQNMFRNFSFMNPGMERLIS
# Summary of the method: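 Single-point screen of residual kinase activity (%) at 1 µM compound. Run as a contract radiometric [γ-33P]-ATP kinase assay, either the KinaseProfiler service or the HotSpot assay. ATP was set at the experimentally determined Km(ATP) of each kinase.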
# [7] = Dissociation constant, pKa of the compound by UV spectrometric titration method; type: physicochemical
# [8] = Inhibition of CYP4501A in human liver microsomes using ethoxyresorufin O-deethylation as substrate by LC-MS/MS analysis
# [9] = Toxicity in BALB/c mouse assessed as loss of ground substance at 70 mg/kg, po administered once daily for 7 days and measured on day 15; type: organism-based; details: in vivo, 168 h, time 7 day
# [10] = Toxicity in BALB/c mouse assessed as disordered chondrocyte columns at 70 mg/kg, po administered once daily for 7 days and measured on day 15; type: organism-based; details: in vivo, 168 h, time 7 day
# [11] = AUC in BALB/c mouse at 2 mg/kg, iv measured up to 24 hrs by LC-MS/MS analysis; details: in vivo
# [12] = Tmax in BALB/c mouse at 10 mg/kg, po measured up to 24 hrs by LC-MS/MS analysis; details: in vivo
# [13] = Half life in BALB/c mouse at 2 mg/kg, iv measured up to 24 hrs by LC-MS/MS analysis; details: in vivo
# [14] = Clearance in BALB/c mouse at 2 mg/kg, iv measured up to 24 hrs by LC-MS/MS analysis; details: in vivo
# [15] = Oral bioavailability in BALB/c mouse at 10 mg/kg measured up to 24 hrs by LC-MS/MS analysis; details: in vivo
smiles,measurement,setting,value
O=C1NCCC12CCN(c1c(Cl)cncc1-c1cc3ccccc3o1)CC2,inhibition,[1],inactive
same,inhibition,[2],inactive
same,inhibition,[3],inactive
same,inhibition,[4],inactive
same,Ki,[5],1.77 µM
same,inhibition,[6],> 50%
same,pKa,[7],4.9
same,IC50,[8],7.7 µM
same,Activity,[9],Toxic
same,Activity,[10],Toxic
same,AUC at 24 h,[11],1.39 µM·h
same,Tmax,[12],25.2 min
same,half-life,[13],20.4 min
same,clearance,[14],63 mL/min/kg
same,bioavailability,[15],33%
